Measured values: PMC7522377 (International Journal of Pharmaceutics: X, 2020)
Counter-ions that a name gives are not always drawn.

Experiments:
[1] = Acute toxicity: liver enzymes activity; assay type: in vivo, mice; conditions: serum
Outline: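 Blood was drawn 24 h after one IV dose of 30 mg/kg gemcitabine equivalent; controls were untreated. Serum was spun at 3500 rpm for 6 min, serially diluted, and run in triplicate in kit enzyme/substrate mixes at 37 °C. AST: glutamate standard, 450 nm. ALT: pyruvate standard, 595 nm. Activity = product formed × dilution / (reaction time × sample volume).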

PPCL-46 cells [2] = test: Cytotoxicity and spheroid integrity in 3D spheroid culture, Alamar blue assay; assay type: cell-based, human
liver and kidney tissues = test: Acute toxicity: histology; assay type: in vivo, mice; conditions: 30 mg/kg Gem equivalent, single iv bolus, H&E staining
Outline: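 Normal healthy mice got one IV bolus of test compound or GemHCl at 30 mg/kg gemcitabine equivalent; controls got none. Liver and kidneys were rinsed in PBS and fixed in 10% neutral buffered formalin for 48 h at room temperature. Tissue was paraffin-embedded, cut at 5 μm, H&E-stained and examined by light microscopy at 20×.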

EGFR = test: Immunohistochemical staining of PDX tumor sections; assay type: in vivo, human; conditions: PDX tumor tissue of treated mice
Outline: (§1)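 PDX tumours from treated mice were excised, PBS-washed, fixed 24 h in 10% buffered formalin and moved to 70% ethanol. Sections were immunostained for the target protein, dehydrated, coverslipped and scanned as whole slides at 40×. Staining was scored on the IHC scale (0, 1+, etc.).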

MiaPaCa-2 cells [3] = test: Cytotoxicity in 3D spheroid culture, Alamar blue assay; assay type: cell-based; conditions: Homo sapiens, MIA PaCa-2, 48 h, read-out: IC50 μM (3D MiaPaCa-2 culture)
Outline: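 MiaPaCa-2 cells were seeded at 3.0 × 10⁴/well in spheroid-forming plates and grown 72 h to form spheroids. Half the medium was then replaced with drug in growth medium for 48 h at 37 °C, 5% CO2. Resazurin (0.05%) was added for 4 h, and fluorescence was read at ex 560/580, em 590/610 nm to give percent viability.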

MiaPaCa-2 cells [4] = test: Cytotoxicity in 2D culture, Alamar blue assay; assay type: cell-based; conditions: Homo sapiens, MIA PaCa-2, 48 h, read-out: IC50 μM (2D MiaPaCa-2 culture)
Outline: (§2)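 Cells in DMEM (high glucose, 10% FBS, 1% PenStrep) were seeded at 1 × 10³/well and kept at 37 °C, 5% CO2. At 70–75% confluence they were treated for 48 h in triplicate per concentration; GemHCl ran 5–60 μM, diluted from a PBS stock into medium. Viability: 0.05% resazurin added for 4 h, fluorescence read at ex 560/580, em 590/610 nm; percent viable cells calculated; n = 3.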

HER2 = test: Immunohistochemical staining of PDX tumor sections; assay type: in vivo, human; conditions: PDX tumor tissue of treated mice
Outline: as §1

VEGF receptor = test: Immunohistochemical staining of PDX tumor sections; assay type: in vivo, human; conditions: PDX tumor tissue of treated mice
Outline: as §1

PPCL-46 cells [5] = test: Cytotoxicity in 2D culture, Alamar blue assay; assay type: cell-based; conditions: Homo sapiens, 48 h, read-out: IC50 μM (2D PPCL-46 culture), 48 h treatment, mean ± SEM, n = 3
Outline: as §2

[6] = Pharmacokinetic study after single intravenous bolus; assay type: in vivo; conditions: mice, iv bolus 30 mg/kg Gem equivalent, one-compartment model
Outline: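 Normal healthy mice were grouped as control, gemcitabine hydrochloride, or test compound. Each received a single intravenous bolus of 30 mg/kg gemcitabine equivalent; controls got 0.9% NaCl saline. Gemcitabine was measured in blood and tissue supernatants by peak area. Recovery was checked against control supernatants spiked with 0.5 μg/mL gemcitabine. Groups were compared by t-test.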

[7] = 24 h after 30 mg/kg Gem equivalent iv, mean ± SD, n = 3

Structure (SMILES): Nc1ccn([C@@H]2O[C@H](CO)[C@@H](O)C2(F)F)c(=O)n1 [GemHCl, Gemcitabine Hydrochloride]
- AST level compared with control group ([1]; 30 mg/kg Gem equivalent): no statistically significant elevation
- ALT [1, 7]: 232 ± 28 mUnits/mL
- AST [1, 7]: 85 ± 9 mUnits/mL
- IC50 (PPCL-46 cells [2]; Homo sapiens, 48 h, read-out: IC50 μM (3D PPCL-46 culture)): 95.2 ± 1.4 µM
- PPCL-46 spheroidal integrity after treatment (PPCL-46 cells [2]; varying concentrations, images of spheroids): smaller surface spheroidal area with less non-spheroidal shapes
- histopathological examination of kidney and liver compared to control (liver and kidney tissues): no significant morphological changes
- EGFR expression (IHC score) (EGFR): IHC 1+
- IC50 (MiaPaCa-2 cells [3]): 55.8 ± 1.2 µM
- IC50 (MiaPaCa-2 cells [4]): 45.7 ± 1.4 µM
- HER2 expression (IHC score) (HER2): IHC 2+
- VEGF receptor expression (IHC score) (VEGF receptor): IHC 3+
- IC50 (PPCL-46 cells [5]): 75.5 ± 1.9 µM
- AUC (0-t) [6]: 28200 ± 4300 ng·h/mL
- Vss (volume of distribution at steady state) [6]: 21.7 ± 3.6 μg/(μg/mL)
